# In ChEMBL document CHEMBL1158358, “Synthesis, antimicrobial and cytotoxic activities of some 5-arylidene-4-thioxo-thiazolidine-2-ones” (Eur J Med Chem, 2009):
# Experiments:
# Assay type in all cases: functional
# Pseudomonas aeruginosa = test: Antimicrobial activity against Pseudomonas aeruginosa UFPEDA 39 at 300 ug/disk after 24 hrs by disk diffusion method; details: UFPEDA 39, 24 h, read-out: IZ
# How it was run: (§1)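 Preliminary screen by disk diffusion. Paper disks (6 mm) holding 300 µg of compound were placed on agar plates inoculated with a standardized microbial suspension. DMSO-only disks served as negative controls. A mean inhibition zone below 7 mm was scored as no sensitivity. Values are means, n = 3.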
# Escherichia coli = test: Antimicrobial activity against Escherichia coli UFPEDA 224 at 300 ug/disk after 24 hrs by disk diffusion method; details: UFPEDA 224, 24 h, read-out: IZ; how it was run: as §1
# Staphylococcus aureus [1] = test: Antimicrobial activity against multidrug-resistant Staphylococcus aureus H.C. 20981 isolate after 20 hrs by twofold serial dilution technique; details: H.C. 20981, 20 h
# How it was run: (§2)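 Twofold serial dilution MIC in agar plates against Gram-positive strains and multidrug-resistant clinical isolates. Inoculum applied was 10⁵ CFU/plate. Plates with culture medium plus DMSO served as negative control. MIC was read after incubation at 35 °C for 20 h.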
# Staphylococcus aureus [2] = test: Antimicrobial activity against multidrug-resistant Staphylococcus aureus H.C. 20489 isolate after 20 hrs by twofold serial dilution technique; details: H.C. 20489, 20 h; how it was run: as §2
# [3] = tested on: Mycolicibacterium smegmatis; test: Antimicrobial activity against Mycobacterium smegmatis UFPEDA 71 after 20 hrs by twofold serial dilution technique; details: UFPEDA 71, 20 h
# How it was run: (§3)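 MIC was determined by twofold serial dilution. Bacteria were tested in plates at 10⁵ CFU/plate and read after 20 h. C. albicans was tested in tubes at 10³ CFU/tube and read after 48 h. All incubations were at 35 °C. Medium plus DMSO served as the negative control.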
# Micrococcus luteus [4] = test: Antimicrobial activity against Micrococcus luteus UFPEDA 06 after 20 hrs by twofold serial dilution technique; details: UFPEDA 06, 20 h; how it was run: as §3
# Staphylococcus [5] = test: Antimicrobial activity against coagulase-negative Staphylococcus H.A.M. 278 isolate after 20 hrs by twofold serial dilution technique; details: H.A.M. 278, 20 h; how it was run: as §3
# Enterococcus faecalis [6] = test: Antimicrobial activity against Enterococcus faecalis UFPEDA 138 at 300 ug/disk after 24 hrs by disk diffusion method; details: UFPEDA 138, 24 h, read-out: IZ; how it was run: as §1
# Staphylococcus aureus [7] = test: Antimicrobial activity against Staphylococcus aureus UFPEDA 01 at 300 ug/disk after 24 hrs by disk diffusion method; details: UFPEDA 01, 24 h, read-out: IZ; how it was run: as §1
# Bacillus subtilis [8] = test: Antimicrobial activity against Bacillus subtilis UFPEDA 16 after 20 hrs by twofold serial dilution technique; details: UFPEDA 16, 20 h; how it was run: as §3
# [9] = tested on: Mycolicibacterium smegmatis; test: Antimicrobial activity against Mycobacterium smegmatis UFPEDA 71 at 300 ug/disk after 24 hrs by disk diffusion method; details: UFPEDA 71, 24 h, read-out: IZ; how it was run: as §1
# NCI-H292 [10] = test: Cytotoxicity against human NCI-H292 cells at 2.5 ug/mL after 72 hrs by MTT assay; details: NCI-H292, 72 h, read-out: GI
# How it was run: (§4)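 MTT antiproliferative assay. Cells were diluted to 10⁵ cells/mL in 96-well plates and preincubated for 24 h at 37 °C in humid 5% CO₂. Compounds or vincristine (reference) were then added. Formazan was dissolved and OD read at 540 nm, compared with medium-only control cells. Run in triplicate.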
# Staphylococcus aureus [11] = test: Antimicrobial activity against multidrug-resistant Staphylococcus aureus H.C. 20905 isolate after 20 hrs by twofold serial dilution technique; details: H.C. 20905, 20 h; how it was run: as §2
# Staphylococcus aureus [12] = test: Antimicrobial activity against multidrug-resistant Staphylococcus aureus H.C. 21141 isolate after 20 hrs by twofold serial dilution technique; details: H.C. 21141, 20 h; how it was run: as §2
# Staphylococcus aureus [13] = test: Antimicrobial activity against multidrug-resistant Staphylococcus aureus H.C. 20794 isolate after 20 hrs by twofold serial dilution technique; details: H.C. 20794, 20 h; how it was run: as §2
# Staphylococcus [14] = test: Antimicrobial activity against coagulase-negative Staphylococcus H.A.M. 338 isolate after 20 hrs by twofold serial dilution technique; details: H.A.M. 338, 20 h; how it was run: as §3
# HEp-2 [15] = test: Cytotoxicity against human Hep2 cells at 2.5 ug/mL after 72 hrs by MTT assay; details: HEp-2, 72 h, read-out: GI; how it was run: as §4
# HEp-2 [16] = test: Cytotoxicity against human Hep2 cells at 1.25 ug/mL after 72 hrs by MTT assay; details: HEp-2, 72 h, read-out: GI; how it was run: as §4
# Serratia marcescens = test: Antimicrobial activity against Serratia marcescens UFPEDA 398 at 300 ug/disk after 24 hrs by disk diffusion method; details: UFPEDA 398, 24 h, read-out: IZ; how it was run: as §1
# Staphylococcus aureus [17] = test: Antimicrobial activity against multidrug-resistant Staphylococcus aureus H.C. 21036 isolate after 20 hrs by twofold serial dilution technique; details: H.C. 21036, 20 h; how it was run: as §2
# HEp-2 [18] = test: Cytotoxicity against human Hep2 cells at 5 ug/mL after 72 hrs by MTT assay; details: HEp-2, 72 h, read-out: GI; how it was run: as §4
# Enterococcus faecalis [19] = test: Antimicrobial activity against multidrug-resistant Enterococcus faecalis H.C. 24708 isolate after 20 hrs by twofold serial dilution technique; details: H.C. 24708, 20 h; how it was run: as §2
# HEp-2 [20] = test: Cytotoxicity against human Hep2 cells at 10 ug/mL after 72 hrs by MTT assay; details: HEp-2, 72 h, read-out: GI; how it was run: as §4
# NCI-H292 [21] = test: Cytotoxicity against human NCI-H292 cells at 1.25 ug/mL after 72 hrs by MTT assay; details: NCI-H292, 72 h, read-out: GI; how it was run: as §4
# Enterococcus faecalis [22] = test: Antimicrobial activity against multidrug-resistant Enterococcus faecalis H.C. 21944 isolate after 20 hrs by twofold serial dilution technique; details: H.C. 21944, 20 h; how it was run: as §2
# Staphylococcus aureus [23] = test: Antimicrobial activity against Staphylococcus aureus UFPEDA 01 after 20 hrs by twofold serial dilution technique; details: UFPEDA 01, 20 h; how it was run: as §2
# NCI-H292 [24] = test: Cytotoxicity against human NCI-H292 cells at 10 ug/mL after 72 hrs by MTT assay; details: NCI-H292, 72 h, read-out: GI; how it was run: as §4
# Bacillus subtilis [25] = test: Antimicrobial activity against Bacillus subtilis UFPEDA 16 at 300 ug/disk after 24 hrs by disk diffusion method; details: UFPEDA 16, 24 h, read-out: IZ; how it was run: as §1
# Enterococcus faecalis [26] = test: Antimicrobial activity against multidrug-resistant Enterococcus faecalis H.C. 21752 isolate after 20 hrs by twofold serial dilution technique; details: H.C. 21752, 20 h; how it was run: as §2
# Enterococcus faecalis [27] = test: Antimicrobial activity against multidrug-resistant Enterococcus faecalis H.C. 24962 isolate after 20 hrs by twofold serial dilution technique; details: H.C. 24962, 20 h; how it was run: as §2
# Candida albicans [28] = test: Antimicrobial activity against Candida albicans UFPEDA 1007 at 300 ug/disk after 48 hrs by disk diffusion method; details: UFPEDA 1007, 48 h, read-out: IZ; how it was run: as §1
# Candida albicans [29] = test: Antimicrobial activity against Candida albicans UFPEDA 1007 after 48 hrs by twofold serial dilution technique; details: UFPEDA 1007, 48 h; how it was run: as §3
# NCI-H292 [30] = test: Cytotoxicity against human NCI-H292 cells at 5 ug/mL after 72 hrs by MTT assay; details: NCI-H292, 72 h, read-out: GI; how it was run: as §4
# Enterococcus faecalis [31] = test: Antimicrobial activity against Enterococcus faecalis UFPEDA 138 after 20 hrs by twofold serial dilution technique; details: UFPEDA 138, 20 h; how it was run: as §3
# Micrococcus luteus [32] = test: Antimicrobial activity against Micrococcus luteus UFPEDA 06 at 300 ug/disk after 24 hrs by disk diffusion method; details: UFPEDA 06, 24 h, read-out: IZ; how it was run: as §1
Structure (SMILES),zone of inhibition at 300 µg/disc (Pseudomonas aeruginosa),zone of inhibition at 300 µg/disc (Escherichia coli),MIC (Staphylococcus aureus [1]),MIC (Staphylococcus aureus [2]),MIC [3],MIC (Micrococcus luteus [4]),MIC (Staphylococcus [5]),zone of inhibition at 300 µg/disc (Enterococcus faecalis [6]),zone of inhibition at 300 µg/disc (Staphylococcus aureus [7]),MIC (Bacillus subtilis [8]),zone of inhibition at 300 µg/disc [9],inhibition of growth at 2.5 µg/mL (NCI-H292 [10]),MIC (Staphylococcus aureus [11]),MIC (Staphylococcus aureus [12]),MIC (Staphylococcus aureus [13]),MIC (Staphylococcus [14]),inhibition of growth at 2.5 µg/mL (HEp-2 [15]),inhibition of growth at 1.25 µg/mL (HEp-2 [16]),zone of inhibition at 300 µg/disc (Serratia marcescens),MIC (Staphylococcus aureus [17]),also measured
O=C1NC(=S)/C(=C/c2cccc(Cl)c2)S1,< 7 mm,< 7 mm,2 µg/mL,2 µg/mL,16 µg/mL,8 µg/mL,16 µg/mL,22 mm,31 mm,8 µg/mL,24 mm,11.2%,2 µg/mL,8 µg/mL,2 µg/mL,2 µg/mL,5.44%,-0.36%,< 7 mm,2 µg/mL,inhibition of growth at 5 µg/mL (HEp-2 [18]): 17.6%; MIC (Enterococcus faecalis [19]): 4 µg/mL; inhibition of growth at 10 µg/mL (HEp-2 [20]): 18.8%; inhibition of growth at 1.25 µg/mL (NCI-H292 [21]): 3.35%; MIC (Enterococcus faecalis [22]): 4 µg/mL; MIC (Staphylococcus aureus [23]): 2 µg/mL; inhibition of growth at 10 µg/mL (NCI-H292 [24]): 30.9%; zone of inhibition at 300 µg/disc (Bacillus subtilis [25]): 25 mm; MIC (Enterococcus faecalis [26]): 4 µg/mL; MIC (Enterococcus faecalis [27]): 4 µg/mL; zone of inhibition at 300 µg/disc (Candida albicans [28]): 13 mm; MIC (Candida albicans [29]): 32 µg/mL; inhibition of growth at 5 µg/mL (NCI-H292 [30]): 21.6%; MIC (Enterococcus faecalis [31]): 8 µg/mL; zone of inhibition at 300 µg/disc (Micrococcus luteus [32]): 29 mm
O=C1NC(=S)/C(=C/c2ccc(Br)cc2)S1,< 7 mm,< 7 mm,4 µg/mL,4 µg/mL,4 µg/mL,8 µg/mL,4 µg/mL,17 mm,23 mm,2 µg/mL,17 mm,1.19%,4 µg/mL,4 µg/mL,2 µg/mL,4 µg/mL,-0.36%,-3.16%,< 7 mm,4 µg/mL,inhibition of growth at 5 µg/mL (HEp-2 [18]): 15.4%; MIC (Enterococcus faecalis [19]): 8 µg/mL; inhibition of growth at 10 µg/mL (HEp-2 [20]): 18.2%; inhibition of growth at 1.25 µg/mL (NCI-H292 [21]): 1.1%; MIC (Enterococcus faecalis [22]): 8 µg/mL; MIC (Staphylococcus aureus [23]): 4 µg/mL; inhibition of growth at 10 µg/mL (NCI-H292 [24]): 36.5%; zone of inhibition at 300 µg/disc (Bacillus subtilis [25]): 18 mm; MIC (Enterococcus faecalis [26]): 8 µg/mL; MIC (Enterococcus faecalis [27]): 8 µg/mL; zone of inhibition at 300 µg/disc (Candida albicans [28]): 15 mm; MIC (Candida albicans [29]): 32 µg/mL; inhibition of growth at 5 µg/mL (NCI-H292 [30]): 16.6%; MIC (Enterococcus faecalis [31]): 16 µg/mL; zone of inhibition at 300 µg/disc (Micrococcus luteus [32]): 21 mm
